Data: ChEMBL document CHEMBL1255290, “Characterization of a novel human immunodeficiency virus type 1 protease inhibitor, A-790742” (Antimicrob Agents Chemother, 2008)

Key:
[1] = system: Human immunodeficiency virus 1; assay: Antiviral activity against HIV1 clone1 infected in HEK293 cells harboring A-790742-selected protease I84V mutation assessed as reduction in viral replication by luciferase reporter gene assay relative to wild type HIV1 pNL4-3; assay type: functional
Outline: (§1)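 Single-cycle assay: HEK-293 cells were cotransfected with luciferase-reporter HIV-1 protease clones plus a VSV-G expression vector. After 4 h, cells were replated at 2 × 10⁴/well over serial inhibitor dilutions in triplicate. Pseudovirus collected at 48 h infected fresh HEK-293 (10⁴/well). Luciferase read 48 h later gave % inhibition versus untreated and EC50. Fold change against WT pNL4-3-Luc (clones 1-4) or RF-Luc (clone 5) is the mean of three experiments.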

[2] = system: Human immunodeficiency virus 1; assay: Antiviral activity against HIV1 clone2 infected in HEK293 cells harboring A-790742-selected protease V82L mutation assessed as reduction in viral replication by luciferase reporter gene assay relative to wild type HIV1 pNL4-3; assay type: functional; outline: as §1
[3] = system: Human immunodeficiency virus 1; assay: Antiviral activity against HIV1 clone3 infected in HEK293 cells harboring A-790742-selected protease L33F, K45I, V82L, and I84V mutation assessed as reduction in viral replication by luciferase reporter gene assay relative to wild type HIV1 pNL4-3; assay type: functional; outline: as §1
[4] = system: Human immunodeficiency virus 1; assay: Antiviral activity against HIV1 clone4 infected in HEK293 cells harboring A-790742-selected protease L33F, A71V, G73S, V77I, V82L, and I84V mutation assessed as reduction in viral replication by luciferase reporter gene assay relative to wild type HIV1 pNL4-3; assay type: functional; outline: as §1
[5] = system: Human immunodeficiency virus 1; assay: Antiviral activity against HIV1 clone5 infected in HEK293 cells harboring A-790742-selected protease L63P, A71V, and V82G mutation assessed as reduction in viral replication by luciferase reporter gene assay relative to wild type HIV1 RF; assay type: functional; outline: as §1
[6] = system: Human immunodeficiency virus 1; assay: Antiviral activity against wild-type HIV1 pNL4-3 infected in human MT4 cells assessed as reduction in viral cytopathogenicity treated 1 hr post infection measured 5 days post infection in presence of 50% human serum by MTT assay; assay type: functional, organism-based; settings: Human immunodeficiency virus 1, pNL4-3, MT4
[7] = system: Human immunodeficiency virus 1; assay: Antiviral activity against HIV1 P25 infected in human MT4 cells harboring protease L10F, G16E, V32I, M46I, I47A, H69Y, I84V, and T91S mutation derived from viral passages with Lopinavir assessed as reduction in viral cytopathogenicity treated 1 hr post infection measured 5 days post infection by MTT assay; assay type: functional, organism-based; settings: Human immunodeficiency virus 1, P25, MT4
Outline: (§2)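 For the assay, 10⁶ MT-4 cells were infected at MOI 0.003, washed after 1 h, and plated at 10⁴ cells/well with eight serial compound dilutions in triplicate (0.5% DMSO final). MTT cytopathic read-out at day 5; EC50 from dose-response fitting.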

[8] = system: Human immunodeficiency virus 1; assay: (§3) Antiviral activity against HIV1 P9 infected in human MT4 cells derived from viral passages with A-790742 harboring protease V82V/L and I84V mutation assessed as reduction in viral cytopathogenicity treated 1 hr post infection measured 5 days post infection by MTT assay relative to wild type HIV1 pNL4-3; assay type: functional; outline: as §2
[9] = system: Human immunodeficiency virus 1; assay: as §3, with “P15” for “P9”, “L33L/F, K45I, V82L,” for “V82V/L”; assay type: functional; outline: as §2
[10] = system: Human immunodeficiency virus 1; assay: as §3, with “P21” for “P9”, “L23I, L33F, K45I, A71A/V, V77I, V82L,” for “V82V/L”; assay type: functional; outline: as §2
[11] = system: Human immunodeficiency virus 1; assay: as §3, with “P13” for “P9”, “M46I, L63P, A71V,” for “V82V/L”, “V82G” for “I84V”, “RF” for “pNL4-3”; assay type: functional; outline: as §2
[12] = system: Human immunodeficiency virus 1; assay: Antiviral activity against wild-type HIV1 pNL4-3 infected in human MT4 cells assessed as reduction in viral cytopathogenicity treated 1 hr post infection measured 5 days post infection in absence of human serum by MTT assay; assay type: functional, organism-based; settings: Human immunodeficiency virus 1, pNL4-3, MT4; outline: as §2
[13] = system: Human immunodeficiency virus 1; assay: Antiviral activity against wild-type HIV1 RF infected in human MT4 cells assessed as reduction in viral cytopathogenicity treated 1 hr post infection measured 5 days post infection in absence of human serum by MTT assay; assay type: functional, organism-based; settings: Human immunodeficiency virus 1, RF; outline: as §2
[14] = system: Human immunodeficiency virus 1; assay: Antiviral activity against HIV1 A17 infected in human MT4 cells harboring protease L10F, V32I, M46I, I47V, Q58E, and I84V mutation derived from viral passages with Lopinavir assessed as reduction in viral cytopathogenicity treated 1 hr post infection measured 5 days post infection by MTT assay; assay type: functional, organism-based; settings: Human immunodeficiency virus 1, A17, MT4; outline: as §2
[15] = system: Human immunodeficiency virus 1; assay: Antiviral activity against HIV1 isolate 7 infected in human MT4 cells obtained from protease inhibitor-resistant patient harboring protease L10I, M46M/L, G48V, I54V, L63P, A71V, I72M, V77I, V82A, L90M, I93L mutation derived from viral passages with Lopinavir assessed as reduction in viral cytopathogenicity treated 1 hr post infection measured 5 days post infection by MTT assay relative to wild …; assay type: functional
[16] = system: Human immunodeficiency virus 1; assay: Antiviral activity against HIV1 isolate 8 infected in human MT4 cells obtained from protease inhibitor-resistant patient harboring protease L10I, I13V, L33F, E34Q, R41K, M46I, I54V, K55R, R57K, Q58E, I62V, L63P, A71V, I72I/T, G73S, V82A, I84V, L90M mutation derived from viral passages with Lopinavir assessed as reduction in viral cytopathogenicity treated 1 hr post infection measured 5 days post …; assay type: functional
[17] = system: Human immunodeficiency virus 1; assay: Antiviral activity against HIV1 isolate 9 infected in human MT4 cells obtained from protease inhibitor-resistant patient harboring protease L10I, I15I/V, K20R, L33F, E35D, M36I, N37D, R41K, K43I, M46I, I54V, I62V, L63P, A71T, I72T, V82A, I84V, L90M, I93L mutation derived from viral passages with Lopinavir assessed as reduction in viral cytopathogenicity treated 1 hr post infection measured 5 days …; assay type: functional
[18] = system: Human immunodeficiency virus 1; assay: Antiviral activity against HIV1 isolate 10 infected in human MT4 cells obtained from protease inhibitor-resistant patient harboring protease L10I, I13V, K20R, L33F, E35D, M36I, N37D, I54L, Q58E, I62V, L63P, A71V, V82A, I84V, L90M mutation derived from viral passages with Lopinavir assessed as reduction in viral cytopathogenicity treated 1 hr post infection measured 5 days post infection by MTT …; assay type: functional
[19] = system: Human immunodeficiency virus 1; assay: Antiviral activity against HIV1 isolate 11 infected in human MT4 cells obtained from protease inhibitor-resistant patient harboring protease L10I, I15V, K20R, E21Q, E35D, M36I, N37D, R41K, M46L, I54V, I62V, L63P, A71V, T74D, P79A, V82T, I84V, I85V, L90M, I93L mutation derived from viral passages with Lopinavir assessed as reduction in viral cytopathogenicity treated 1 hr post infection measured …; assay type: functional
[20] = system: Human immunodeficiency virus 1; assay: Antiviral activity against HIV1 isolate 12 infected in human MT4 cells obtained from protease inhibitor-resistant patient harboring protease L10I, I13V, K20I, E35D, M36I, M46I, I50V, I54V, R57K, I62V, L63P, A71V, V82A, L89V, L90M, Q92K mutation derived from viral passages with Lopinavir assessed as reduction in viral cytopathogenicity treated 1 hr post infection measured 5 days post infection by …; assay type: functional
[21] = system: Human immunodeficiency virus 1; assay: Antiviral activity against HIV1 isolate 13 infected in human MT4 cells obtained from protease inhibitor-resistant patient harboring protease L10I, K14R, L33F, E34Q, R41K, K45R, M46I, I50V, K55R, L63P, A71V, G73T, V77I, V82A, L90M, I93L mutation derived from viral passages with Lopinavir assessed as reduction in viral cytopathogenicity treated 1 hr post infection measured 5 days post infection by …; assay type: functional
[22] = system: Human immunodeficiency virus 1; assay: Antiviral activity against HIV1 isolate 6 infected in human MT4 cells obtained from protease inhibitor-resistant patient harboring protease L10I, L24I, M46I, I54V, K55R, Q58E, L63P, I64V, A71V, V82A, T91A mutation derived from viral passages with Lopinavir assessed as reduction in viral cytopathogenicity treated 1 hr post infection measured 5 days post infection by MTT assay relative to wild type …; assay type: functional
[23] = system: Human immunodeficiency virus 1; assay: Antiviral activity against HIV1 B26 infected in human MT4 cells harboring protease L33F, K45I, M46I, I50V, I54V, A71V, and V82F mutation derived from viral passages with Lopinavir assessed as reduction in viral cytopathogenicity treated 1 hr post infection measured 5 days post infection by MTT assay; assay type: functional, organism-based; settings: Human immunodeficiency virus 1, B26, MT4; outline: as §2
[24] = system: Human immunodeficiency virus 1; assay: Antiviral activity against HIV1 isolate 2 infected in human MT4 cells obtained from protease inhibitor-resistant patient harboring protease L10I, I15V, G16E, K20R, E35D, M36I, R41K, I54A, R57K, Q61D, A71V, I72R, V82A, L89I, L90M, Q92K mutation derived from viral passages with Lopinavir assessed as reduction in viral cytopathogenicity treated 1 hr post infection measured 5 days post infection by …; assay type: functional
[25] = system: Human immunodeficiency virus 1; assay: Antiviral activity against HIV1 isolate 3 infected in human MT4 cells obtained from protease inhibitor-resistant patient harboring protease L10I, E35D, N37D, […], I54V, L63P, A71V, T74P, I84V, L90M, I93L mutation derived from viral passages with Lopinavir assessed as reduction in viral cytopathogenicity treated 1 hr post infection measured 5 days post infection by MTT assay relative to wild type …; assay type: functional
[26] = system: Human immunodeficiency virus 1; assay: Antiviral activity against HIV1 isolate 4 infected in human MT4 cells obtained from protease inhibitor-resistant patient harboring protease N37T, M46I, Q58E, I64V, T74K, V77I, V82F, L90M mutation derived from viral passages with Lopinavir assessed as reduction in viral cytopathogenicity treated 1 hr post infection measured 5 days post infection by MTT assay relative to wild type HIV1 pNL4-3; assay type: functional
[27] = system: Human immunodeficiency virus 1; assay: Antiviral activity against HIV1 isolate 5 infected in human MT4 cells obtained from protease inhibitor-resistant patient harboring protease L10F, I15V, M46I, L63P, A71V, I72L, V82T, I84V, I85V, L90M mutation derived from viral passages with Lopinavir assessed as reduction in viral cytopathogenicity treated 1 hr post infection measured 5 days post infection by MTT assay relative to wild type HIV1 …; assay type: functional

SMILES	Ratio EC50 [1]	Ratio EC50 [2]	Ratio EC50 [3]	Ratio EC50 [4]	Ratio EC50 [5]	EC50 [6]	EC50 [7]	Ratio EC50 [8]	Ratio EC50 [9]	Ratio EC50 [10]	Ratio EC50 [11]	further results
CC(C)CN(C[C@@H](O)[C@H](Cc1ccccc1)NC(=O)O[C@H]1CO[C@H]2OCC[C@H]21)S(=O)(=O)c1ccc(N)cc1	1	1	12	7	59	40 nM	857 nM	–	–	–	–	–
CC(C)CN(C[C@@H](O)[C@H](Cc1ccccc1)NC(=O)O[C@H]1CCOC1)S(=O)(=O)c1ccc(N)cc1	1	1	12	2	41	–	–	9	11	34	41	–
CCC[C@@]1(CCc2ccccc2)CC(O)=C([C@H](CC)c2cccc(NS(=O)(=O)c3ccc(C(F)(F)F)cn3)c2)C(=O)O1	–	–	–	6	–	7840 nM	–	–	–	–	–	EC50 [12]: 184 nM; EC50 [13]: 204 nM; EC50 [14]: 360 nM
CC(C)c1nc(CN(C)C(=O)N[C@H](C(=O)N[C@@H](Cc2ccccc2)C[C@H](O)[C@H](Cc2ccccc2)NC(=O)OCc2cncs2)C(C)C)cs1 [RITONAVIR]	3	7	79	14	1386	–	–	26.7	29	>141	79	–
COC(=O)N[C@H](C(=O)N[C@@H](Cc1ccccc1)[C@@H](O)CN(Cc1ccc(-c2ccccn2)cc1)NC(=O)[C@@H](NC(=O)OC)C(C)(C)C)C(C)(C)C [ATAZANAVIR]	1	1	34	16	39	11 nM	355 nM	6	14	145	31	Ratio EC50 [15]: 25; Ratio EC50 [16]: 32; Ratio EC50 [17]: 22; Ratio EC50 [18]: 56; Ratio EC50 [19]: 43; Ratio EC50 [20]: 3; Ratio EC50 [21]: 5; Ratio EC50 [22]: 15; EC50 [12]: 4 nM; EC50 [13]: 7 nM; EC50 [14]: 296 nM; EC50 [23]: 51 nM; Ratio EC50 [24]: 172; Ratio EC50 [25]: 89; Ratio EC50 [26]: 5; Ratio EC50 [27]: 18
Cc1c(O)cccc1C(=O)N[C@@H](CSc1ccccc1)[C@H](O)CN1C[C@H]2CCCC[C@H]2C[C@H]1C(=O)NC(C)(C)C	1	1	3	2	203	–	–	5	6	>93	67	–
Cc1cccc(C)c1OCC(=O)N[C@@H](Cc1ccccc1)[C@@H](O)C[C@H](Cc1ccccc1)NC(=O)[C@H](C(C)C)N1CCCNC1=O [LOPINAVIR]	–	–	–	–	–	–	> 10000 nM	–	–	–	–	–
CC(C)(C)NC(=O)[C@@H]1CN(Cc2cccnc2)CCN1C[C@@H](O)C[C@@H](Cc1ccccc1)C(=O)N[C@H]1c2ccccc2C[C@H]1O.O	1	1	5	2	76	–	–	3	5	14	31	–
CC(C)(C)NC(=O)[C@@H]1C[C@@H]2CCCC[C@@H]2CN1C[C@@H](O)[C@H](Cc1ccccc1)NC(=O)[C@H](CC(N)=O)NC(=O)c1ccc2ccccc2n1	1	1	0.4	1	28	–	–	3	4	5	21	–
